Laboratory results taken from ChEMBL document CHEMBL1144275, “Studies on the structure-activity relationship of 2',6'-dimethyl-l-tyrosine (Dmt) derivatives: bioactivity profile of H-Dmt-NH-CH(3)” (Bioorg Med Chem Lett, 2005).
Non-standard residues stand in square brackets, D forms with d. Residues, ends and D or L forms follow the SMILES beside them. Dmt = Cc1cc(O)cc(C)c1C[C@H](N)C(=O)O; Tic = O=C(O)[C@@H]1Cc2ccccc2CN1

Assays:
Rattus norvegicus = organism: Rattus norvegicus; assay: Ratio of binding affinities for opioid receptors delta 1 and mu 1
Summary of the method: (§1)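 Ki values given as the mean ± SE of four to seven experiments; selectivity expressed as Kiδ/Kiμ.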

[1] = Binding affinity for rat brain opioid receptor delta 1; summary of the method: as §1
[2] = Binding affinity for rat brain opioid receptor mu 1; summary of the method: as §1
Mus musculus [3] = organism: Mus musculus; assay: Percent antagonism was evaluated relative to morphine in mice using naloxone; assay type: functional
Mus musculus [4] = organism: Mus musculus; assay: Minimum effective dose showing antinociception activity in mice; assay type: functional
Summary of the method: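 Minimum effective dose (nmol) for antinociception in mice after intracerebroventricular administration, measured by tail-flick and hot-plate tests.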

Mus musculus [5] = assay: Analgesia was determined by hotplate (HP) test relative to morphine in mice after antinociception of intracerebroventricularly (icv) administration; assay type: functional
Mus musculus [6] = assay: Analgesia was determined by tail-flick (TF) test relative to morphine in mice after antinociception of intracerebroventricularly (icv) administration;Range 0.48-0.55; assay type: functional
Mus musculus [7] = assay: Analgesia was determined by tail-flick (TF) test relative to morphine in mice after antinociception of intracerebroventricularly (icv) administration;Range 1.3-1.7; assay type: functional
Mus musculus [8] = assay: Analgesia was determined by hotplate (HP) test relative to morphine in mice after antinociception of intracerebroventricularly (icv) administration;Range-0.64?0.85; assay type: functional

CCCNC(=O)[C@@H](N)Cc1c(C)cc(O)cc1C
Ratio (Rattus norvegicus): 9.82
Ki [1]: 166 nM
Ki [2]: 16.9 nM

Cc1cc(O)cc(C)c1C[C@H](N)C(=O)NC(C)C
Ratio (Rattus norvegicus): 22
Ki [1]: 492 nM
Ki [2]: 22.4 nM

Cc1cc(O)cc(C)c1C[C@H](N)C(=O)NO
Ratio (Rattus norvegicus): 5.58
Ki [1]: 9490 nM

Cc1cc(O)cc(C)c1C[C@H](N)C(=O)NC1CCCCC1
Ratio (Rattus norvegicus): 1.71
Ki [1]: 197 nM
Ki [2]: 115 nM

Cc1cc(O)cc(C)c1C[C@H](N)C(=O)NC12CC3CC(CC(C3)C1)C2
Ratio (Rattus norvegicus): 0.27
Ki [1]: 208 nM
Ki [2]: 767 nM

Cc1cc(O)cc(C)c1C[C@H](N)C(=O)NCCO
Ratio (Rattus norvegicus): 28.1
Ki [1]: 455 nM
Ki [2]: 16.2 nM

Cc1cc(O)cc(C)c1C[C@H](N)C(=O)NCCN
Ratio (Rattus norvegicus): 338
Ki [1]: 3650 nM
Ki [2]: 10.8 nM

Cc1cc(O)cc(C)c1C[C@H](N)C(=O)NCN
Ratio (Rattus norvegicus): 13.4
Ki [1]: 2410 nM
Ki [2]: 180 nM

Cc1cc(O)cc(C)c1C[C@H](N)C(=O)O
Ratio (Rattus norvegicus): 1.55
Ki [1]: 46500 nM

CONC(=O)[C@@H](N)Cc1c(C)cc(O)cc1C
Ratio (Rattus norvegicus): 26.3
Ki [1]: 4580 nM
Ki [2]: 174 nM

Cc1cc(O)cc(C)c1C[C@H](N)C(=O)NCC(=O)O
Ratio (Rattus norvegicus): 0.43
Ki [1]: 1150 nM
Ki [2]: 2700 nM

Cc1cc(O)cc(C)c1C[C@H](N)C(=O)NC1C2CC3CC(C2)CC1C3 (some centres undefined)
Ratio (Rattus norvegicus): 0.23
Ki [1]: 175 nM
Ki [2]: 746 nM

CCNC(=O)[C@@H](N)Cc1c(C)cc(O)cc1C
Ratio (Rattus norvegicus): 41.6
Ki [1]: 649 nM
Ki [2]: 15.6 nM

Cc1cc(O)cc(C)c1C[C@H](N)C(=O)Nc1ccccc1
Ratio (Rattus norvegicus): 0.069
Ki [1]: 120 nM
Ki [2]: 1730 nM

Cc1cc(O)cc(C)c1C[C@H](N)C(=O)N1Cc2ccccc2C[C@H]1C(=O)O (H-[Dmt]-[Tic]-OH)
Ratio (Rattus norvegicus): 6.6e-07
Ki [2]: 3220 nM

Cc1cc(O)cc(C)c1C[C@H](N)C(=O)NC(C)(C)C
Ratio (Rattus norvegicus): 14.8
Ki [1]: 531 nM
Ki [2]: 36 nM

Cc1cc(O)cc(C)c1C[C@H](N)C(=O)Nc1cccc2ccccc12
Ratio (Rattus norvegicus): 0.054
Ki [1]: 52.8 nM
Ki [2]: 966 nM

Cc1cc(O)cc(C)c1C[C@H](N)C(=O)NCCC(=O)O
Ratio (Rattus norvegicus): 1
Ki [1]: 328 nM
Ki [2]: 329 nM

Cc1cc(O)cc(C)c1C[C@H](N)C(N)=O
Antagonism (Mus musculus [3]): 100%
Ratio (Rattus norvegicus): 13
Ki [1]: 1470 nM
MED (Mus musculus [4]): 200 nM
Activity (Mus musculus [5]): 0.26%
Activity (Mus musculus [6]): 0.55%

CNC(=O)[C@@H](N)Cc1c(C)cc(O)cc1C
Antagonism (Mus musculus [3]): 73%
Ratio (Rattus norvegicus): 61.7
Ki [1]: 460 nM
MED (Mus musculus [4]): 30 nM
Activity (Mus musculus [7]): 1.7%
Activity (Mus musculus [8]): 0.85%
Ki [2]: 7.45 nM
